Data from ChEMBL document CHEMBL1153830, “Treatment of a clinically relevant plant-pathogenic fungus with an agricultural azole causes cross-resistance to medical azoles and potentiates caspofungin efficacy” (2007).
In brackets after ≈: the same amount, converted by molar mass.

What was measured:
Format in all cases: functional
[1] = tested on: Colletotrichum graminicola; assay: Fungicidal activity against tebuconazole-nonadapted wild type Colletotrichum graminicola CgM2 assessed as inhibition of radial growth rate at 23 degC in darkness; settings: for EC50: Colletotrichum graminicola, CgM2, read-out: ED50 (the source's name)
Procedure, shortened: (§1)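 Radial growth on solid complete medium, 23°C, darkness. Colony diameters were read at 3 and 6 days after inoculation and compared with drug-free control plates. Azoles and picoxystrobin were dissolved in 12% (wt/vol) Cremophor EL and tested at 0–2.5 μg/ml. Caspofungin, amphotericin B and nystatin were dissolved in water and tested from 0.00025 μg/ml; caspofungin plates used sucrose (10 mg/ml) in place of glucose.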

[2] = tested on: Colletotrichum graminicola; assay: Fungicidal activity against tebuconazole-adapted wild type Colletotrichum graminicola CgM2 assessed as inhibition of radial growth rate at 23 degC in darkness; settings: for EC50: Colletotrichum graminicola, CgM2, read-out: ED50 (the source's name); procedure, shortened: as §1
[3] = tested on: Colletotrichum graminicola; assay: Ratio of ED50 for tebuconazole-adapted wild type Colletotrichum graminicola CgM2 to ED50 for tebuconazole-nonadapted wild type Colletotrichum graminicola CgM2
Procedure, shortened: (§2)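 Values came from logit transformation and linear regression, with confidence intervals at α = 0.05. Ratios compare tebuconazole-adapted with nonadapted CgM2.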

[4] = tested on: Colletotrichum graminicola; assay: Ratio of ED90 for tebuconazole-adapted wild type Colletotrichum graminicola CgM2 to ED90 for tebuconazole-nonadapted wild type Colletotrichum graminicola CgM2; procedure, shortened: as §2

Row | SMILES | ED90 [1] | EC50 [1] | ED90 [2] | EC50 [2] | fold change (FC) [3] | fold change (FC) [4]
1 | Clc1ccc(COC(Cn2ccnc2)c2ccc(Cl)cc2Cl)c(Cl)c1 (stereo not given) [MICONAZOLE] | 1.327 µg/mL (≈ 3.19 µM) | 0.028 µg/mL (≈ 0.0673 µM) | 4.386 µg/mL (≈ 10.5 µM) | 0.048 µg/mL (≈ 0.115 µM) | – | –
2 | CO/C=C(/C(=O)OC)c1ccccc1COc1cccc(C(F)(F)F)n1 [PICOXYSTROBIN] | 0.148 µg/mL (≈ 0.403 µM) | 0.006 µg/mL (≈ 0.0163 µM) | 1.041 µg/mL (≈ 2.83 µM) | 0.026 µg/mL (≈ 0.0708 µM) | 4 | 7
3 | Cc1cc(C2CCCCC2)n(O)c(=O)c1.NCCO [CICLOPIROX OLAMINE] | 64.842 µg/mL | 9.83 µg/mL | 54.616 µg/mL | 3.67 µg/mL | – | –
4 | CCC(C)(C)c1ccc(CC(C)CN2C[C@@H](C)O[C@@H](C)C2)cc1 (stereo not given in full) [AMOROLFINE] | 0.347 µg/mL (≈ 1.09 µM) | 0.03 µg/mL (≈ 0.0945 µM) | 0.36 µg/mL (≈ 1.13 µM) | 0.023 µg/mL (≈ 0.0724 µM) | – | –
5 | C[C@@H]1[C@H](O)[C@@H](C)/C=C/C=C/C=C/C=C/C=C/C=C/C=C/[C@H](O[C@@H]2O[C@H](C)[C@@H](O)[C@H](N)[C@@H]2O)C[C@@H]2O[C@](O)(C[C@@H](O)C[C@@H](O)[C@H](O)CC[C@@H](O)C[C@@H](O)CC(=O)O[C@H]1C)C[C@H](O)[C@H]2C(=O)O [AMPHOTERICIN B] | 2.147 µg/mL (≈ 2.32 µM) | 0.03 µg/mL (≈ 0.0325 µM) | 0.873 µg/mL (≈ 0.945 µM) | 0.007 µg/mL (≈ 0.00758 µM) | – | –
6 | C[C@@H](c1ncncc1F)[C@](O)(Cn1cncn1)c1ccc(F)cc1F [VORICONAZOLE] | 0.228 µg/mL (≈ 0.653 µM) | 0.018 µg/mL (≈ 0.0515 µM) | 1.328 µg/mL (≈ 3.8 µM) | 0.045 µg/mL (≈ 0.129 µM) | – | –
7 | COC1=CC(=O)C[C@@H](C)[C@]12Oc1c(Cl)c(OC)cc(OC)c1C2=O [GRISEOFULVIN] | 5.503 µg/mL (≈ 15.6 µM) | 0.607 µg/mL (≈ 1.72 µM) | 5.839 µg/mL (≈ 16.6 µM) | 0.051 µg/mL (≈ 0.145 µM) | – | –
